Experimental data taken from ChEMBL document CHEMBL4350961, “Discovery of Pyrrolo[3,2- d]pyrimidin-4-one Derivatives as a New Class of Potent and Cell-Active Inhibitors of P300/CBP-Associated Factor Bromodomain” (J Med Chem, 2019).
The source made the active and inactive calls. The rule behind the calls is not given here.

How the values were obtained:
[1] = target: Ribosomal protein S6 kinase alpha-5 (Homo sapiens) (UniProt O75582); assay: Inhibition of recombinant human MSK1 (2 to end residues) at 10 uM using GRPRTSSFAEGKK as substrate measured after 40 mins in presence of [gamma33P]ATP by scintillation counting method
[2] = target: Mitogen-activated protein kinase kinase kinase 20 (Homo sapiens) (UniProt Q9NYL2); assay: Inhibition of recombinant full-length human ZAK at 10 uM using MBP as substrate measured after 40 mins in presence of [gamma33P]ATP by scintillation counting method
[3] = Oral bioavailability in Sprague-Dawley rat at 10 mg/kg administered via gavage by LC-MS/MS analysis; assay type: ADME, organism-based; conditions: in vivo
[4] = target: Serine/threonine-protein kinase PRP4 homolog (Homo sapiens) (UniProt Q13523); assay: Inhibition of human PRP4 (663 to end residues) using casein as substrate measured after 40 mins in presence of [gamma33P]ATP by scintillation counting method
Outline: (§1)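 Kinase panel of 422 kinases screened by Eurofins KinaseProfiler at a single test-compound concentration of 10 µM.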

[5] = system: Fibroblast growth factor receptor 1 (Homo sapiens), P11362 [V561M]; assay: Inhibition of recombinant human FGFR1 V561M mutant (456 to 765 residues) at 10 uM using GGEEEEYFELVKKKK as substrate measured after 40 mins in presence of [gamma33P]ATP by scintillation counting method
[6] = target: Bromodomain adjacent to zinc finger domain protein 2B (Homo sapiens) (UniProt Q9UIF8); assay: Binding affinity to human partial length BAZ2B (S2054 to S2168 residues) expressed in bacterial expression system at 1 uM by BROMOscan assay
Outline: (§2)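 BROMOscan bromodomain cross-screen run by an outside service, compound at 1 µM against 32 recombinant bromodomains. Binding given as percent of control.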

[7] = target: Tau-tubulin kinase 2 (Homo sapiens) (UniProt Q6IQ55); assay: Inhibition of human TTBK2 (1 to 331 residues) using Casein as substrate measured after 40 mins in presence of [gamma33P]ATP by scintillation counting method
[8] = target: Testis-specific serine/threonine-protein kinase 2 (Homo sapiens) (UniProt Q96PF2); assay: Inhibition of recombinant full-length human TSSK2 at 10 uM using KKKVSRSGLYRSPSMPENLNRPR as substrate measured after 40 mins in presence of [gamma33P]ATP by scintillation counting method
[9] = target: Calcium/calmodulin-dependent protein kinase type 1B (Homo sapiens) (UniProt Q6P2M8); assay: Inhibition of recombinant full-length human CaMK1beta at 10 uM using calmodulin as substrate measured after 40 mins in presence of [gamma33P]ATP by scintillation counting method
[10] = target: cGMP-dependent protein kinase 1 (Homo sapiens) (UniProt Q13976); assay: Inhibition of recombinant full-length human PKG1alpha at 10 uM using RRRLSFAEPG as substrate measured after 40 mins in presence of [gamma33P]ATP by scintillation counting method
[11] = target: Casein kinase I (Homo sapiens) (UniProt Q9HCP0+P78368+P48730+P49674+P48729); assay: Inhibition of CK1 (unknown origin) at 10 uM; assay type: protein assay; outline: as §1
[12] = target: Serine/threonine-protein kinase ULK1 (Homo sapiens) (UniProt O75385); assay: Inhibition of human ULK1 (1 to 314 residues) using casein as substrate measured after 40 mins in presence of [gamma33P]ATP by scintillation counting method
[13] = target: Dual specificity mitogen-activated protein kinase kinase 4 (Homo sapiens) (UniProt P45985); assay: Inhibition of recombinant human MKK4 (34 to end residues) at 10 uM using unactive JNK1a1 as substrate measured after 40 mins in presence of [gamma33P]ATP by scintillation counting method
[14] = target: Activin receptor type-2A (Homo sapiens) (UniProt P27037); assay: Inhibition of recombinant human ACTR2 (162 to end residues) at 10 uM using casein as substrate measured after 120 mins in presence of [gamma33P]ATP by scintillation counting method
[15] = target: Bromodomain-containing protein 1 (Homo sapiens) (UniProt O95696); assay: Binding affinity to human partial length BRD1 (E556 to A688 residues) expressed in bacterial expression system at 1 uM by BROMOscan assay; outline: as §2
[16] = target: Hepatocyte growth factor receptor (Homo sapiens) (UniProt P08581); assay: Inhibition of recombinant human MET A1209G/V1290L mutant (974 to end residues) at 10 uM using KKKGQEEEYVFIE as substrate measured after 40 mins in presence of [gamma33P]ATP by scintillation counting method
[17] = target: Ephrin type-A receptor 2 (Homo sapiens) (UniProt P29317); assay: Inhibition of recombinant human EphA2 (596 to 900 residues) at 10 uM using poly(Glu, Tyr) 4:1 as substrate measured after 40 mins in presence of [gamma33P]ATP by scintillation counting method
[18] = system: Serine/threonine-protein kinase TAO3 (Homo sapiens), Q9H2K8 [UNDEFINED MUTATION]; assay: Inhibition of human TAO3 (1 to 411 residues) using myelin basic protein as substrate measured after 40 mins in presence of [gamma33P]ATP by scintillation counting method
[19] = system: PI3-kinase p110-alpha/p85-alpha (Homo sapiens), P27986+P42336 [E545K]; assay: Inhibition of recombinant full-length human PI3K p110alpha/p85alpha E545K mutant at 10 uM using phosphatidylinositol-4, 5-bisphosphate as substrate measured after 40 mins by fluorescence assay; assay type: protein-complex assay
[20] = target: Serine/threonine-protein kinase ULK3 (Homo sapiens) (UniProt Q6PHR2); assay: Inhibition of recombinant full-length human ULK3 at 10 uM using casein as substrate measured after 40 mins in presence of [gamma33P]ATP by scintillation counting method
[21] = target: Cyclin-dependent kinase 2/cyclin E1 (Homo sapiens) (UniProt P24864+P24941); assay: Inhibition of recombinant full-length human CDK2/cyclinE at 10 uM using histone H1 as substrate measured after 40 mins in presence of [gamma33P]ATP by scintillation counting method; assay type: protein-complex assay
[22] = target: Homeodomain-interacting protein kinase 1 (Homo sapiens) (UniProt Q86Z02); assay: Inhibition of recombinant human activated HIPK1 (158 to 555 residues) at 10 uM using myelin basic protein as substrate measured after 40 mins in presence of [gamma33P]ATP by scintillation counting method
[23] = system: Tyrosine-protein kinase receptor UFO (Homo sapiens), P30530 [Q764R]; assay: Inhibition of recombinant human AXL Q764R mutant (473 to end residues) at 10 uM using KKSRGDYMTMQIG as substrate measured after 40 mins in presence of [gamma33P]ATP by scintillation counting method
[24] = system: eIF-2-alpha kinase GCN2 (Homo sapiens), Q9P2K8 [E556G]; assay: Inhibition of recombinant full-length human GCN2 E556G mutant at 10 uM using RSRSRSRSRSRSRSR as substrate measured after 40 mins in presence of [gamma33P]ATP by scintillation counting method

Serine/threonine-protein kinase PRP4 homolog (Homo sapiens), sequence (Q13523 whole entry): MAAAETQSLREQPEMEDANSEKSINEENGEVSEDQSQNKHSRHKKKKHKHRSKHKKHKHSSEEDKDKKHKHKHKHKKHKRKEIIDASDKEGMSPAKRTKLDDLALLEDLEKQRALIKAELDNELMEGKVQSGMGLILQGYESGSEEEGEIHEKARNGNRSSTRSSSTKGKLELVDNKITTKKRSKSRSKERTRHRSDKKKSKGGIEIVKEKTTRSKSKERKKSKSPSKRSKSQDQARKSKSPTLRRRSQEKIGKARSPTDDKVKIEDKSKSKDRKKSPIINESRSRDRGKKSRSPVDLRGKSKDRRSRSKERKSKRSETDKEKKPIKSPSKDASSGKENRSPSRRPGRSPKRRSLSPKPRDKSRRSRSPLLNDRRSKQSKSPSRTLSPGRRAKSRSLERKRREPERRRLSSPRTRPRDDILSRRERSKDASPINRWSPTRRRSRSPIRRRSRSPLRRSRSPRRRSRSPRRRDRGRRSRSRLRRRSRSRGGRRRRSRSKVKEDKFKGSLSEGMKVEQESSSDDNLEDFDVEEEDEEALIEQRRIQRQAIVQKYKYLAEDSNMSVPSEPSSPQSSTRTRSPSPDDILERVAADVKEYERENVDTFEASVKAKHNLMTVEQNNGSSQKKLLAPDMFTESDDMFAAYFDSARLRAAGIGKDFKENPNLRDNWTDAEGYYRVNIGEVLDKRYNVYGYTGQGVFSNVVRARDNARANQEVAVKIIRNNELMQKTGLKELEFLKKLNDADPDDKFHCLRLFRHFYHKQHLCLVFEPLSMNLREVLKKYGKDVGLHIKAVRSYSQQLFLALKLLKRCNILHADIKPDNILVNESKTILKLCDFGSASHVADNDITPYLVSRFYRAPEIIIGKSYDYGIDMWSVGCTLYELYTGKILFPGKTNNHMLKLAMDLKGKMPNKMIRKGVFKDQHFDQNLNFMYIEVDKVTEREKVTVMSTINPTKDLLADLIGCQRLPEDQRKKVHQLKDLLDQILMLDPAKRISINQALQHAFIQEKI
Ribosomal protein S6 kinase alpha-5 (Homo sapiens), sequence (O75582 whole entry, looked up): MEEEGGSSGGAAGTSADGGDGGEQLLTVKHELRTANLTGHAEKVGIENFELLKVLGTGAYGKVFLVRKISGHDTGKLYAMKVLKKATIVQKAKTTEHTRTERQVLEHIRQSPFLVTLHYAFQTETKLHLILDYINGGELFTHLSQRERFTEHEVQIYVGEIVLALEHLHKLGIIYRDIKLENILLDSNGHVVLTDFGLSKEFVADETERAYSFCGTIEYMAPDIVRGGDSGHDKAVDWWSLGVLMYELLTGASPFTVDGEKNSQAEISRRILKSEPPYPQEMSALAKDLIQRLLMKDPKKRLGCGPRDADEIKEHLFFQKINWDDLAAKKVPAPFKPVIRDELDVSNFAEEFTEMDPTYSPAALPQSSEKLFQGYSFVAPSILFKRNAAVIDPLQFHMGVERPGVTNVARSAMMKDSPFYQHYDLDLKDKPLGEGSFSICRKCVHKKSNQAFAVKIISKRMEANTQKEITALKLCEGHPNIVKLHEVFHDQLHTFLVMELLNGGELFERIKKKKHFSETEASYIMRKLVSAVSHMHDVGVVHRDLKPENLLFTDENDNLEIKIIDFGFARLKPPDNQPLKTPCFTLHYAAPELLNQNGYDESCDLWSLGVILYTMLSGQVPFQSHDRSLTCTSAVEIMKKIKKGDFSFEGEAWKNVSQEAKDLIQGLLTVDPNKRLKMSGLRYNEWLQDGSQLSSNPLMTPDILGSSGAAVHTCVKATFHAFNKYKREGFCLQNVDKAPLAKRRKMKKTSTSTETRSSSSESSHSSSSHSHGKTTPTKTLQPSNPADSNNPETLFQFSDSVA
Serine/threonine-protein kinase ULK1 (Homo sapiens), sequence (O75385 whole entry, the tested form may be a part): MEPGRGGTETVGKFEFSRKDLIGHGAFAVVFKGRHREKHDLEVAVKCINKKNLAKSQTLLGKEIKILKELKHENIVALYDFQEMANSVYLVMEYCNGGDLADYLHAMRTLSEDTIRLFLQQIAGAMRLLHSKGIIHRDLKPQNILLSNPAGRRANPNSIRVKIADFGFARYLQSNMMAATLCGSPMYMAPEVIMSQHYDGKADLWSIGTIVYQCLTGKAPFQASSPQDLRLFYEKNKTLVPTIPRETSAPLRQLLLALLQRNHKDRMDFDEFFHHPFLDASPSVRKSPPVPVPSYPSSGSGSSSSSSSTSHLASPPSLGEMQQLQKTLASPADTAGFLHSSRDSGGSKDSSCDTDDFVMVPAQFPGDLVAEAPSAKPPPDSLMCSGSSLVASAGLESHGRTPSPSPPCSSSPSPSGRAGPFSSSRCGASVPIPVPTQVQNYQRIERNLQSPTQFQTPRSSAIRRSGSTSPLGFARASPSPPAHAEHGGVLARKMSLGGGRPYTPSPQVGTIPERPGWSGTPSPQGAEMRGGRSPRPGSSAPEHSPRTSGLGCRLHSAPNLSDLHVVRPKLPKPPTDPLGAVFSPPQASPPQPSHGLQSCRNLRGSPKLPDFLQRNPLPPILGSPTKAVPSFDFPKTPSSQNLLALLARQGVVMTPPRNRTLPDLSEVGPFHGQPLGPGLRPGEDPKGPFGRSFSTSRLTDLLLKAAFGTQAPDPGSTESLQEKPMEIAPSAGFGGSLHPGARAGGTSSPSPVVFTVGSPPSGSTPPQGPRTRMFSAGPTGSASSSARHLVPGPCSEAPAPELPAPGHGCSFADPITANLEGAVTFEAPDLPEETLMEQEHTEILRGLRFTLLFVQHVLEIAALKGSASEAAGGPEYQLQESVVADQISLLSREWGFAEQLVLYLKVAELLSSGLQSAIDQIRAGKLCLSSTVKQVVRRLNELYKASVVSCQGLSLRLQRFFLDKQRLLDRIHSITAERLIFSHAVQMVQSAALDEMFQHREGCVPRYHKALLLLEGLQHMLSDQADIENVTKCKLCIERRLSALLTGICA
Ephrin type-A receptor 2 (Homo sapiens), sequence (P29317 whole entry, the tested form may be a part): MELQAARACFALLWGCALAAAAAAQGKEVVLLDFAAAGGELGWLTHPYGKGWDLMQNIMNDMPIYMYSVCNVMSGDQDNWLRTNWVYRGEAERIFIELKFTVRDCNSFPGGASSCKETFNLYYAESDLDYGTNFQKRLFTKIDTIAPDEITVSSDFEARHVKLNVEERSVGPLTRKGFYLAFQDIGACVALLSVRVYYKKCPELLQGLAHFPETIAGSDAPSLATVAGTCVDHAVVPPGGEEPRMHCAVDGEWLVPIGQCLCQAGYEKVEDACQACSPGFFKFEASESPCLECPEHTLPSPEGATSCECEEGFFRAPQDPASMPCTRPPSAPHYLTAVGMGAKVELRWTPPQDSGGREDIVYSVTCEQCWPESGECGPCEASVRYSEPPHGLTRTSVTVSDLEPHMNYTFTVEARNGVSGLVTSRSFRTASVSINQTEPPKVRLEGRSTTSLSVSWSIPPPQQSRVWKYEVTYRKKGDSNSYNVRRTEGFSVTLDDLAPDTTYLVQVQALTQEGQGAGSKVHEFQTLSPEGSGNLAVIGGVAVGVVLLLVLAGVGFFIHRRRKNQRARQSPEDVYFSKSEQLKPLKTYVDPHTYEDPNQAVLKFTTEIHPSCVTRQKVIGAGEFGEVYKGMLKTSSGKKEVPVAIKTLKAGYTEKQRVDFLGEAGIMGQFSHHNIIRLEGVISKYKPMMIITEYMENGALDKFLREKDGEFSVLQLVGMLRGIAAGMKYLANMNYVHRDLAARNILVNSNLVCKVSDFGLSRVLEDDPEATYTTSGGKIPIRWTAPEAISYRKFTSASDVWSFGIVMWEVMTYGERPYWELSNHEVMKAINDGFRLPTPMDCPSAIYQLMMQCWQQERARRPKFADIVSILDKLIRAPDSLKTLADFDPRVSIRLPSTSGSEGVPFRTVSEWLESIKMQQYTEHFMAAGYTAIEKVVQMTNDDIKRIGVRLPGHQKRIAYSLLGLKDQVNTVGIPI
Tau-tubulin kinase 2 (Homo sapiens), sequence (Q6IQ55 whole entry, the tested form may be a part): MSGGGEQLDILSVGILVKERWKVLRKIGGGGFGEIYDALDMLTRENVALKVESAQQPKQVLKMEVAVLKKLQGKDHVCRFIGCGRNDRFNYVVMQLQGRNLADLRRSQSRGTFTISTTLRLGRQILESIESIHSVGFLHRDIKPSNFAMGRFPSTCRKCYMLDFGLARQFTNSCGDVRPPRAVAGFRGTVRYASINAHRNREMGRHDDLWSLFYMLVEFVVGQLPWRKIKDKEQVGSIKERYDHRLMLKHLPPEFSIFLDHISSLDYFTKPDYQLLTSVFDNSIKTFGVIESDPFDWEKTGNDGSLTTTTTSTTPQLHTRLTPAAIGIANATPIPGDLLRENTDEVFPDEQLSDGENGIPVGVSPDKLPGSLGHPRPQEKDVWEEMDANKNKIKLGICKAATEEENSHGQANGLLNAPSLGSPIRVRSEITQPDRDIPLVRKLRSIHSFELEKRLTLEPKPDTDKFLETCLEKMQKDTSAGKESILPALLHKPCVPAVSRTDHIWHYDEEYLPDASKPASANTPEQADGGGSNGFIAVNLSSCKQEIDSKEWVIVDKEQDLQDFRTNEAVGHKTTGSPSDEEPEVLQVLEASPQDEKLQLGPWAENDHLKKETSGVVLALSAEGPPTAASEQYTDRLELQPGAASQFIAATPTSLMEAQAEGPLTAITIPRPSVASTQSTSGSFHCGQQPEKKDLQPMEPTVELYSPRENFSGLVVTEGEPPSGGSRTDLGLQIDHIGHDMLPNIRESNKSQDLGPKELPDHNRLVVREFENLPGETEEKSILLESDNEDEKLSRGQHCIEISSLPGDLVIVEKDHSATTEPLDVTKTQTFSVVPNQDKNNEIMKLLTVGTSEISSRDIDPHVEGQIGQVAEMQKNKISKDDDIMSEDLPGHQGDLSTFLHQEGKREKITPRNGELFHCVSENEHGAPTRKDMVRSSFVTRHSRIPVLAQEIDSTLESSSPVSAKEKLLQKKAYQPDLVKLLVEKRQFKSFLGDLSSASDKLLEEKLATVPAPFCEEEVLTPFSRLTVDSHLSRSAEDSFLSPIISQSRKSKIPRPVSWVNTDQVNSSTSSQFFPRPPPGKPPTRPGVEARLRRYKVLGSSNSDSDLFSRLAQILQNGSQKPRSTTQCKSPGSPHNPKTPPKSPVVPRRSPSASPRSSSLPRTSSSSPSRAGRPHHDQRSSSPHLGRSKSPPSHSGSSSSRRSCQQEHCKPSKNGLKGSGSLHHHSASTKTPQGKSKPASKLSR

Q: Which results are given for `CN1C[C@H](Nc2nc3cc[nH]c3c(=O)n2C)C[C@H](c2ccc3c(c2)OCCO3)C1`?
A: inhibition [1]: inactive; inhibition [2]: inactive; bioavailability [3]: 52%; inhibition [4]: inactive; inhibition [5]: inactive; Activity [6]: Active; inhibition [7]: inactive; inhibition [8]: inactive; inhibition [9]: inactive; inhibition [10]: inactive; inhibition [11]: inactive; inhibition [12]: inactive; inhibition [13]: inactive; inhibition [14]: inactive; Activity [15]: inactive; inhibition [16]: inactive; inhibition [17]: inactive; inhibition [18]: inactive; inhibition [19]: inactive; inhibition [20]: inactive; inhibition [21]: inactive; inhibition [22]: inactive; inhibition [23]: inactive; inhibition [24]: inactive
